Data published in PMC8774845 (Plant Physiology, 2021).
“And” between values parts separate entries of the source, which are not always exact repeats. Equal values may be shown once. “Also recorded” adds a separate entry of the source. Read-outs that look alike come from different tables or passages of the source.

Assays:
Potri11G4700 = assay: Effect of 100 μM Phe over ADT activity, recombinant type-I ADT; assay type: biochemical, Populus trichocarpa; conditions: 100 µM of Phe, 100 µM of substrate (Agn), compared to control (absence of Phe)
How it was run: (§1)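 Type-I or type-II plant ADT ORFs were cloned from cDNA into pET30b without the putative plastid transit peptide and with a C-terminal His tag. Proteins were expressed in E. coli BL21 DE3 RIL (0.5 mM IPTG, 18–20 h at 12°C) and Ni-purified. About 1 µg was preincubated 5 min with 100 µM Phe in 50 mM Tris pH 8.0. Reaction started with 100 µM Agn at 30°C and was stopped with methanol. Phe formed was quantified by UPLC/MS. Activity is relative to the no-Phe control (100%); triplicate.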

PpADT-C [1] = assay: Inhibition of ADT activity by Phe, recombinant enzyme; assay type: biochemical, Pinus pinaster; conditions: read-out: ADT IC50 (μM of Phe), 0.1 mM of Agn
How it was run: (§2)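 The Pinus pinaster ADT was used either as wild-type or as chimeras made by fusion PCR. It was His-tagged without the transit peptide, expressed in E. coli BL21 DE3 RIL and Ni-purified. About 1 µg of protein in 50 mM Tris pH 8.0 was preincubated 5 min with a range of Phe concentrations. Reaction started with 0.1 mM Agn at 30°C and was stopped with methanol. Phe product was quantified by UPLC/MS, with linearity checked over ≥5 min. At least duplicate; IC50 from kinetic fitting.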

Zeama2G125923 = assay: Effect of 100 μM Phe over ADT activity, recombinant type-II ADT; assay type: biochemical, Zea mays; conditions: 100 µM of Phe, 100 µM of substrate (Agn)
How it was run: as §1

PpADT-Gmut^9 = assay: Inhibition of PDT activity by Phe, mutant enzyme; assay type: biochemical, Pinus pinaster; conditions: read-out: IC50 (μM) for Phe; PDT reaction, 1 mM of substrate (Ppa); Ala314→Val, Ala316→Ser, Val317→Ala
How it was run: (§3)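 Ni-purified His-tagged mutants, expressed in E. coli BL21 DE3 RIL, were assayed for PDT activity. About 5 µg protein in 50 mM Tris pH 8.0 was preincubated 5 min at 30°C with varying Phe. Reactions were started with 1 mM prephenate, stopped with 2 M NaOH and read at 321 nm against a phenylpyruvate calibration. Runs were in triplicate, linear ≥5 min, with IC50 obtained by kinetic fitting.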

PpADT-Gmut^6 = assay: Inhibition of PDT activity by Phe, mutant enzyme; assay type: biochemical, Pinus pinaster; conditions: read-out: IC50 (μM) for Phe; PDT reaction, 1 mM of substrate (Ppa); Thr303→Ala, Leu304→Gln
How it was run: as §3

PpADT-Cmut^1 [2] = assay: Inhibition of PDT activity by Phe, chimeric enzyme; assay type: biochemical, Pinus pinaster
How it was run: (§4)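 PDT reaction: about 5 µg of His-tagged, Ni-purified Pinus pinaster ADT (wild-type or fusion-PCR chimera) in 50 mM Tris pH 8.0 was preincubated 5 min with Phe. The reaction started with 1 mM Ppa at 30°C; Ppa content was first verified by HCl conversion. It was stopped with 2 M NaOH and left ≥10 min at room temperature. Phenylpyruvate was read at 321 nm against a calibration curve. At least duplicate; IC50, Ki and inhibition type came from kinetic fitting.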

Niben8991 = assay: Effect of 100 μM Phe over ADT activity, recombinant type-I ADT; assay type: biochemical, Nicotiana benthamiana; conditions: 100 µM of Phe, 100 µM of substrate (Agn), compared to control (absence of Phe)
How it was run: as §1

PpADT-Gmut^62 = assay: Inhibition of PDT activity by Phe, mutant enzyme; assay type: biochemical, Pinus pinaster; conditions: read-out: IC50 (μM) for Phe; PDT reaction, 1 mM of substrate (Ppa); Thr303→Ala, Leu304→His
How it was run: as §3

PpADT-Gmut^12 = assay: Inhibition of PDT activity by Phe, mutant enzyme; assay type: biochemical, Pinus pinaster; conditions: read-out: IC50 (μM) for Phe; PDT reaction, 1 mM of substrate (Ppa); Ala316→Ser
How it was run: (§5)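 PpADT-G point mutants were made by site-directed mutagenesis, expressed His-tagged in E. coli BL21 DE3 RIL and Ni-purified. About 5 µg of protein in 50 mM Tris pH 8.0 was preincubated 5 min with varying Phe. The PDT reaction started with 1 mM Ppa at 30°C and was stopped with 2 M NaOH. Phenylpyruvate was read by absorbance at 321 nm against a phenylpyruvate calibration. Triplicate; IC50 was fitted.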

PpADT-Gmut^10 = assay: Inhibition of PDT activity by Phe, mutant enzyme; assay type: biochemical, Pinus pinaster; conditions: read-out: IC50 (μM) for Phe; PDT reaction, 1 mM of substrate (Ppa); Leu320→Phe, Asn324→Ser
How it was run: as §3

PpADT-C [3] = assay: Inhibition of PDT activity by Phe, recombinant enzyme; assay type: biochemical, Pinus pinaster
How it was run: as §4

PpADT-Gmut^8 [4] = assay: Inhibition of PDT activity by Phe, mutant enzyme; assay type: biochemical, Pinus pinaster; conditions: read-out: IC50 (μM) for Phe; PDT reaction, 1 mM of substrate (Ppa); Pro308→Thr, Gly309→Ser
How it was run: as §3

ADT activity = conditions: read-out: IC50 for ADT activity; crude plant extracts; ref Jung et al., 1986; cited from earlier work
PpADT-Gmut^11 = assay: Inhibition of PDT activity by Phe, mutant enzyme; assay type: biochemical, Pinus pinaster; conditions: read-out: IC50 (μM) for Phe; PDT reaction, 1 mM of substrate (Ppa); Ala314→Val
How it was run: as §5

PpADT-Gmut^1 [5] = assay: Inhibition of PDT activity by Phe, chimeric enzyme; assay type: biochemical, Pinus pinaster
How it was run: as §4

PpADT-Gmut^1 [6] = assay: Inhibition of ADT activity by Phe, chimeric enzyme; assay type: biochemical, Pinus pinaster; conditions: read-out: ADT IC50 (μM of Phe), 0.1 mM of Agn
How it was run: as §2

plastidial CM [7] = conditions: read-out: Ki, inhibition of plastidial CM by Phe; ref Benesova and Bode, 1992; cited from earlier work
PpADT-Cmut^1 [8] = assay: Inhibition of ADT activity by Phe, chimeric enzyme; assay type: biochemical, Pinus pinaster; conditions: read-out: ADT IC50 (μM of Phe), 0.1 mM of Agn
How it was run: as §2

Orysa4G33390 = assay: Effect of 100 μM Phe over ADT activity, recombinant type-II ADT; assay type: biochemical, O. sativa; conditions: 100 µM of Phe, 100 µM of substrate (Agn)
How it was run: as §1

PpADT-G [9] = assay: Inhibition of PDT activity by Phe, recombinant enzyme; assay type: biochemical, Pinus pinaster
How it was run: as §4

plastidial CM [10] = conditions: read-out: IC50, inhibition of plastidial CM by Phe; ref Kroll et al., 2017; cited from earlier work
PpADT-G [11] = assay: Inhibition of ADT activity by Phe, recombinant enzyme; assay type: biochemical, Pinus pinaster
How it was run: as §2

PpADT-Gmut^103 = assay: Inhibition of PDT activity by Phe, mutant enzyme; assay type: biochemical, Pinus pinaster; conditions: read-out: IC50 (μM) for Phe; PDT reaction, 1 mM of substrate (Ppa); Asn324→Ser
How it was run: as §5

plastidial CM [12] = conditions: read-out: Ki, inhibition of plastidial CM by Phe; ref Kuroki and Conn, 1988; cited from earlier work
PpADT-Gmut^13 = assay: Inhibition of PDT activity by Phe, mutant enzyme; assay type: biochemical, Pinus pinaster; conditions: read-out: IC50 (μM) for Phe; PDT reaction, 1 mM of substrate (Ppa); Val317→Ala
How it was run: as §5

PpADT-Gmut^16 = assay: Inhibition of PDT activity by Phe, mutant enzyme; assay type: biochemical, Pinus pinaster; conditions: read-out: IC50 (μM) for Phe; PDT reaction, 1 mM of substrate (Ppa); Ala316→Ser, Val317→Ala
How it was run: as §3

PpADT-Gmut^8 [13] = assay: Effect of 100 μM Phe over ADT activity, mutant enzyme; assay type: biochemical, Pinus pinaster; conditions: Phe at 100 µM
How it was run: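 His-tagged recombinant mutant enzyme without its transit peptide, expressed in E. coli BL21 DE3 RIL and Ni-purified. About 1 µg protein in 50 mM Tris pH 8.0 was preincubated 5 min at 30°C with 100 µM Phe. Arogenate was added to start the reaction, and methanol stopped it. Phe formed was quantified by UPLC/MS against a pure-Phe calibration. Activity is relative to the no-Phe control; error bars sd.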

plastidial CM [14] = conditions: read-out: IC50, inhibition of plastidial CM by Phe; ref Westfall et al., 2014; cited from earlier work
Potri4G188100 = assay: Effect of 100 μM Phe over ADT activity, recombinant type-II ADT; assay type: biochemical, P. trichocarpa; conditions: 100 µM of Phe, 100 µM of substrate (Agn)
How it was run: as §1

AtADT1 = AtADT1 (Arabidopsis thaliana, UniProt Q9SA96); assay: Effect of 100 μM Phe over ADT activity, recombinant type-I ADT; assay type: biochemical, A. thaliana; conditions: 100 µM of Phe, 100 µM of substrate (Agn), compared to control (absence of Phe)
Sequence of AtADT1 (Q9SA96 49-392): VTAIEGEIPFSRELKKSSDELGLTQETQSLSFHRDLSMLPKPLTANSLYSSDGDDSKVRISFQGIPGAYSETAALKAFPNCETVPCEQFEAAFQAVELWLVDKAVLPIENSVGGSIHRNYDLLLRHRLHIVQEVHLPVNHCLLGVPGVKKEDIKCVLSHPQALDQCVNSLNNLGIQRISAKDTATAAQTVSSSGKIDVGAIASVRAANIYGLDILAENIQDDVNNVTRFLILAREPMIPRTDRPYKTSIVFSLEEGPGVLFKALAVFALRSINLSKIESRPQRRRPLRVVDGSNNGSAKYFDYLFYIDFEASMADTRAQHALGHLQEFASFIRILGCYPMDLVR
How it was run: as §1

AtADT4 = AtADT4 (Arabidopsis thaliana, UniProt O22241); assay: Effect of 100 μM Phe over ADT activity, recombinant type-II ADT; assay type: biochemical, A. thaliana; conditions: 100 µM of Phe, 100 µM of substrate (Agn)
Sequence of AtADT4 (O22241 35-424): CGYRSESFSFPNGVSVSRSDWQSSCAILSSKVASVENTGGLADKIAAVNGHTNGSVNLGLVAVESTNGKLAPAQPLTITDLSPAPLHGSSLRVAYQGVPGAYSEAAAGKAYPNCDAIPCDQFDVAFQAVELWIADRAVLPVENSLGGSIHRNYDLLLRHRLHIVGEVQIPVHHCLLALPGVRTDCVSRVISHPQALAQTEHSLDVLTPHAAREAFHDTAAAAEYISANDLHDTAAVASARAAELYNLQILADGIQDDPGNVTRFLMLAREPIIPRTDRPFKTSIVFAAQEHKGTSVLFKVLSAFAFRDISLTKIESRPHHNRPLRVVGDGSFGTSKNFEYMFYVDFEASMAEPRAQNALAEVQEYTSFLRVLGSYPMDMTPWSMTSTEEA
How it was run: as §1

PpADT-Gmut^102 = assay: Inhibition of PDT activity by Phe, mutant enzyme; assay type: biochemical, Pinus pinaster; conditions: read-out: IC50 (μM) for Phe; PDT reaction, 1 mM of substrate (Ppa); Leu320→Phe
How it was run: as §5

Cucsa52640 = assay: Effect of 100 μM Phe over ADT activity, recombinant type-I ADT; assay type: biochemical, Cucumis sativus; conditions: 100 µM of Phe, 100 µM of substrate (Agn), compared to control (absence of Phe)
How it was run: as §1

[15] = read-out: PDT IC50 (μM of Phe), 1 mM of Ppa

N[C@@H](Cc1ccccc1)C(=O)O [Phe, phenylalanine]
decrease in ADT activity (Potri11G4700): > 90% | IC50 (PpADT-C [1]): > 100 µM | effect on ADT activity (Zeama2G125923): not substantially affected | IC50 (PpADT-Gmut^9): 17.5 ± 3.7 µM | IC50 (PpADT-Gmut^6): 333 ± 8 µM | Proposed type of inhibition (PpADT-Cmut^1 [2]): Uncompetitive | IC50 (PpADT-Cmut^1 [2]; [15]): ~36.1 µM and 36.1 µM | Ki (PpADT-Cmut^1 [2]; read-out: PDT K i (μM of Phe)): 170 ± 16.3 µM | decrease in ADT activity (Niben8991): > 90% | IC50 (PpADT-Gmut^62): 333.5 ± 3.1 µM | IC50 (PpADT-Gmut^12): 26 ± 4.8 µM | IC50 (PpADT-Gmut^10): 184 ± 24.7 µM | Proposed type of inhibition (PpADT-C [3]): Cooperative | IC50 (PpADT-C [3]; [15]): 320 µM | IC50 (PpADT-Gmut^8 [4]): 445 µM | IC50 (ADT activity): ~35 µM | IC50 (PpADT-Gmut^11): 14.6 ± 2.3 µM | Proposed type of inhibition (PpADT-Gmut^1 [5]): allosteric; also recorded: Cooperative | IC50 (PpADT-Gmut^1 [5]; [15]): 390 ± 15.4 µM | IC50 (PpADT-Gmut^1 [6]): > 100 µM | Ki (plastidial CM [7]): 1100 µM | IC50 (PpADT-Cmut^1 [8]): ~52.8 µM and 52.8 µM | effect on ADT activity (Orysa4G33390): not substantially affected | Proposed type of inhibition (PpADT-G [9]): Uncompetitive | IC50 (PpADT-G [9]; [15]): 47.7 ± 3 µM | Ki (PpADT-G [9]; read-out: PDT K i (μM of Phe)): 28.1 ± 1 µM | IC50 (plastidial CM [10]): 82 µM | ADT activity at 100 µM of Phe (PpADT-G [11]; 100 µM of Phe): mostly inactive | IC50 (PpADT-G [11]; read-out: ADT IC50 (μM of Phe), ADT activity, 0.1 mM of Agn): 27.6 ± 1.5 µM | IC50 (PpADT-Gmut^103): 234 ± 4.9 µM | Ki (plastidial CM [12]): 550 µM | IC50 (PpADT-Gmut^13): 23.6 ± 1.4 µM | IC50 (PpADT-Gmut^16): 17.2 ± 0.2 µM | Phe-mediated inhibition of ADT activity compared to the wild-type (PpADT-Gmut^8 [13]): more resistant to inhibition than the wild-type | IC50 (plastidial CM [14]): 50 µM | effect on ADT activity (Potri4G188100): not substantially affected | decrease in ADT activity (AtADT1): > 90% | effect on ADT activity (AtADT4): not substantially affected | IC50 (PpADT-Gmut^102): 135.4 ± 0.7 µM | decrease in ADT activity (Cucsa52640): > 90%
